Laboratory results as given in ChEMBL document CHEMBL1165950, “Design and synthesis of new potent anticancer pyrazoles with high FLT3 kinase inhibitory selectivity” (Bioorg Med Chem, 2010).

Legend:
Type in all cases: functional
UO-31 = assay: Cytotoxicity against human UO31 cells assessed as cell growth at 10 uM after 48 hrs by sulforhodamine B assay; conditions: UO-31, 48 h, read-out: Activity
RXF 393 [1] = assay: Cytotoxicity against human RXF393 cells assessed as cell growth at 0.001 uM after 48 hrs by sulforhodamine B assay; conditions: RXF 393, 48 h, read-out: Activity
NCI-H226 [2] = assay: Cytotoxicity against human NCI-H226 cells assessed as cell growth at 100 nM after 48 hrs by sulforhodamine B assay; conditions: NCI-H226, 48 h, read-out: Activity
HL-60(TB) = assay: Cytotoxicity against human HL-60(TB) cells assessed as cell growth at 1 uM after 48 hrs by sulforhodamine B assay; conditions: HL-60, 48 h, read-out: Activity
Summary of the method: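 NCI 60-cell panel. Cells are grown in RPMI 1640 with 5% FBS and 2 mM L-glutamine, seeded at 5000–40,000 cells/well according to doubling time, and preincubated 24 h. Time-zero plates are TCA-fixed. Compound from DMSO stock is given at five 10-fold or 1/2-log concentrations for 48 h at 37 °C, 5% CO2. Suspension cells are fixed with 80% TCA (final 16%) and SRB-stained, with absorbance at 515 nm. Percent growth is derived from Tz, control and test readings.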

RXF 393 [3] = assay: Cytotoxicity against human RXF393 cells assessed as cell growth at 1 uM after 48 hrs by sulforhodamine B assay; conditions: RXF 393, 48 h, read-out: Activity
NCI-H226 [4] = assay: Cytotoxicity against human NCI-H226 cells assessed as cell growth at 10 uM after 48 hrs by sulforhodamine B assay; conditions: NCI-H226, 48 h, read-out: Activity
SR [5] = assay: Cytotoxicity against human SR cells assessed as cell growth at 100 nM after 48 hrs by sulforhodamine B assay; conditions: read-out: Activity
HCC 2998 [6] = assay: Growth inhibition of human HCC2998 cells after 48 hrs by sulforhodamine B assay; conditions: HCC 2998, 48 h; for CC50: read-out: LC50 (the source's name)
Summary of the method: (§1)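 NCI 60-cell screen, five-dose mode. Cells grown in RPMI 1640 with 5% FBS and 2 mM L-glutamine and plated at 5000-40,000 cells/well according to doubling time. After 24 h preincubation, a Tz plate was TCA-fixed. Five concentrations (10-fold or 1/2 log dilutions) were applied for 48 h at 37 °C. SRB staining read at 515 nm. IC50 taken from [(Ti-Tz)/(C-Tz)]×100 = 50.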

SR [7] = assay: Growth inhibition of human SR cells after 48 hrs by sulforhodamine B assay; summary of the method: as §1
MCF7 [8] = assay: Cytotoxicity against human MCF7 cells assessed as cell growth at 10 uM after 48 hrs by sulforhodamine B assay; conditions: MCF7, 48 h, read-out: Activity
RXF 393 [9] = assay: Cytotoxicity against human RXF393 cells assessed as cell growth at 10 uM after 48 hrs by sulforhodamine B assay; conditions: RXF 393, 48 h, read-out: Activity
MCF7 [10] = assay: Cytotoxicity against human MCF7 cells assessed as cell growth at 0.001 uM after 48 hrs by sulforhodamine B assay; conditions: MCF7, 48 h, read-out: Activity
NCI-H226 [11] = assay: Growth inhibition of human NCI-H226 cells after 48 hrs by sulforhodamine B assay; conditions: NCI-H226, 48 h; for CC50: read-out: LC50 (the source's name); summary of the method: as §1
SK-MEL-28 [12] = assay: Cytotoxicity against human SK-MEL-28 cells assessed as cell growth at 0.001 uM after 48 hrs by sulforhodamine B assay; conditions: SK-MEL-28, 48 h, read-out: Activity
RXF 393 [13] = assay: Cytotoxicity against human RXF393 cells assessed as cell growth at 100 nM after 48 hrs by sulforhodamine B assay; conditions: RXF 393, 48 h, read-out: Activity
[14] = Cytotoxicity against human […] cells assessed as cell growth at 10 uM after 48 hrs by sulforhodamine B assay; conditions: read-out: Activity
NCI-H460 = assay: Cytotoxicity against human NCI-H460 cells assessed as cell growth at 1 uM after 48 hrs by sulforhodamine B assay; conditions: NCI-H460, 48 h, read-out: Activity
MDA-MB-435 = assay: Cytotoxicity against human MDA-MB-435 cells assessed as cell growth at 0.01 uM after 48 hrs by sulforhodamine B assay; conditions: MDA-MB-435, 48 h, read-out: Activity
PC-3 = assay: Cytotoxicity against human PC3 cells assessed as cell growth at 10 uM after 48 hrs by sulforhodamine B assay; conditions: PC-3, 48 h, read-out: Activity
SK-MEL-5 = assay: Cytotoxicity against human SK-MEL-5 cells assessed as cell growth at 1 uM after 48 hrs by sulforhodamine B assay; conditions: SK-MEL-5, 48 h, read-out: Activity
ACHN = assay: Cytotoxicity against human ACHN cells assessed as cell growth at 0.01 uM after 48 hrs by sulforhodamine B assay; conditions: read-out: Activity
CAKI-1 = assay: Cytotoxicity against human Caki1 cells assessed as cell growth at 1 uM after 48 hrs by sulforhodamine B assay; conditions: CAKI-1, 48 h, read-out: Activity
DU-145 = assay: Cytotoxicity against human DU145 cells assessed as cell growth at 0.01 uM after 48 hrs by sulforhodamine B assay; conditions: DU-145, 48 h, read-out: Activity
SF-295 = assay: Cytotoxicity against human SF295 cells assessed as cell growth at 100 nM after 48 hrs by sulforhodamine B assay; conditions: SF-295, 48 h, read-out: Activity
HCC 2998 [15] = assay: Cytotoxicity against human HCC2998 cells assessed as cell growth at 1 uM after 48 hrs by sulforhodamine B assay; conditions: HCC 2998, 48 h, read-out: Activity
SK-MEL-28 [16] = assay: Growth inhibition of human SK-MEL-28 cells after 48 hrs by sulforhodamine B assay; conditions: SK-MEL-28, 48 h; for CC50: read-out: LC50 (the source's name); summary of the method: as §1
[17] = Cytotoxicity against human […] cells assessed as cell growth at 10 uM; conditions: read-out: Activity
Summary of the method: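 NCI-60 screen: cells grown in RPMI 1640 with 5% FBS and 2 mM L-glutamine, plated at 5000–40,000 cells/well according to doubling time, and preincubated 24 h at 37 °C, 5% CO2. The single 10 µM dose (DMSO stock) was added, then incubated 48 h. Cells were TCA-fixed and stained with 0.4% SRB, read at 515 nm, and growth % calculated against time-zero and control plates.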

RXF 393 [18] = assay: Growth inhibition of human RXF393 cells after 48 hrs by sulforhodamine B assay; conditions: RXF 393, 48 h; summary of the method: as §1
HCC 2998 [19] = assay: Cytotoxicity against human HCC2998 cells assessed as cell growth at 10 uM after 48 hrs by sulforhodamine B assay; conditions: HCC 2998, 48 h, read-out: Activity
SR [20] = assay: Cytotoxicity against human SR cells assessed as cell growth at 0.001 uM after 48 hrs by sulforhodamine B assay; conditions: read-out: Activity
CCRF-CEM = assay: Cytotoxicity against human CCRF-CEM cells assessed as cell growth at 10 uM; conditions: read-out: Activity
Summary of the method: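 Single-dose NCI-60 screen at 10 µM. Cells were grown in RPMI 1640 with 5% FBS and 2 mM L-glutamine, then treated for 48 h at 37 °C. Protein was measured by SRB staining with absorbance at 515 nm. Percentage growth was recorded, and inhibition percentage was calculated as 100 minus growth percentage.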

## COc1cc(C)cc(-c2c(-c3ccnc(-c4ccc(C(C)=O)cc4)c3)cnn2CC#N)c1
UO-31
  growth at 10 µM: 15%
RXF 393 [1]
  growth at 0.001 µM: 86%
NCI-H226 [2]
  growth at 0.1 µM: 96%
HL-60(TB)
  growth at 1 µM: 20%
RXF 393 [3]
  growth at 1 µM: -27%
NCI-H226 [4]
  growth at 10 µM: 35%
SR [5]
  growth at 0.1 µM: 77%
HCC 2998 [6]
  GI50: 3.41 µM
  TGI: > 100 µM
  CC50: > 100 µM
SR [7]
  GI50: 2.87 µM
  LC50 (concentration killing 50% of cells): > 100 µM
  TGI: > 100 µM
MCF7 [8]
  growth at 10 µM: 17%
RXF 393 [9]
  growth at 10 µM: -27%
MCF7 [10]
  growth at 0.001 µM: 96%
NCI-H226 [11]
  GI50: 5.47 µM
  TGI: > 100 µM
  CC50: > 100 µM
SK-MEL-28 [12]
  growth at 0.001 µM: 90%
RXF 393 [13]
  growth at 0.1 µM: 94%
[14]
  growth at 10 µM: -1%
NCI-H460
  growth at 1 µM: -9%
MDA-MB-435
  growth at 0.01 µM: 91%
PC-3
  growth at 10 µM: 27%
SK-MEL-5
  growth at 1 µM: -37%
ACHN
  growth at 0.01 µM: 96%
CAKI-1
  growth at 1 µM: 29%
DU-145
  growth at 0.01 µM: 100%
SF-295
  growth at 0.1 µM: 85%
HCC 2998 [15]
  growth at 1 µM: 2%
SK-MEL-28 [16]
  GI50: 7.66 µM
  TGI: > 100 µM
  CC50: > 100 µM
[17]
  growth at 10 µM: 67.6%
RXF 393 [18]
  GI50: 2.32 µM
  LC50 (concentration killing 50% of the starting cells): > 100 µM
  TGI: 6.02 µM
HCC 2998 [19]
  growth at 10 µM: 5%
SR [20]
  growth at 0.001 µM: 96%
CCRF-CEM
  growth at 10 µM: 53.7%

## Cc1cc(O)cc(-c2nn(CC#N)cc2-c2ccnc(-c3ccc(N(C)C)cc3)c2)c1
UO-31
  growth at 10 µM: -19%
RXF 393 [1]
  growth at 0.001 µM: 100%
NCI-H226 [2]
  growth at 0.1 µM: 100%
HL-60(TB)
  growth at 1 µM: 2%
RXF 393 [3]
  growth at 1 µM: -32%
NCI-H226 [4]
  growth at 10 µM: -38%
SR [5]
  growth at 0.1 µM: 74%
HCC 2998 [6]
  GI50: 3.19 µM
  TGI: 13.2 µM
  CC50: 37.2 µM
SR [7]
  GI50: 2.64 µM
  LC50 (concentration killing 50% of cells): > 100 µM
  TGI: > 100 µM
MCF7 [8]
  growth at 10 µM: -61%
RXF 393 [9]
  growth at 10 µM: -46%
MCF7 [10]
  growth at 0.001 µM: 97%
NCI-H226 [11]
  GI50: 4.18 µM
  TGI: 21.8 µM
  CC50: > 100 µM
SK-MEL-28 [12]
  growth at 0.001 µM: 102%
RXF 393 [13]
  growth at 0.1 µM: 120%
[14]
  growth at 10 µM: -28%
MDA-MB-435
  growth at 0.01 µM: 91%
PC-3
  growth at 10 µM: -9%
SK-MEL-5
  growth at 1 µM: -26%
ACHN
  growth at 0.01 µM: 82%
CAKI-1
  growth at 1 µM: 9%
DU-145
  growth at 0.01 µM: 97%
SF-295
  growth at 0.1 µM: 78%
HCC 2998 [15]
  growth at 1 µM: 13%
SK-MEL-28 [16]
  GI50: 5.22 µM
  TGI: 32.4 µM
  CC50: > 100 µM
[17]
  growth at 10 µM: 41.6%
RXF 393 [18]
  GI50: 2.87 µM
  LC50 (concentration killing 50% of the starting cells): > 100 µM
  TGI: 61.4 µM
HCC 2998 [19]
  growth at 10 µM: -98%
SR [20]
  growth at 0.001 µM: 93%
CCRF-CEM
  growth at 10 µM: 40.3%
